Results as given in the RNAGym collection of RNA variant scans (doi:10.1126/science.aae0568).
Fewer inactive variants are shown than the library holds.

B1: tRNA (parent)
chain: GUUCCGUUGGCGUAAUGGUAACGCGUCUCCCUCCUAAGGAGAAGACUGCGGGUUCGAGUCCCGUACGGAACG

Variants of: B1
Test: yeast fitness relative to wild type (ratio to wild type); higher = fitter; tRNA-Arg(CCU), competitive growth, 37 C, YPD
Summary of the method: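 Changes in genotype frequencies gave Darwinian fitness relative to wild type. Frequencies were read by 100-nucleotide paired-end sequencing of gene amplicons before and after pooled Saccharomyces cerevisiae strains, carrying tRNA-Arg(CCU) gene variants at the native locus, were competed in YPD at 37°C for 24 hours in six replicates. A genotype was kept only with ≥ 100 starting reads, and estimates < 0.5 were set to 0.5.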
Variant U3A U16C A20C has a yeast fitness of no more than 0.5. In the case of A37U A42U A65C, the yeast fitness is reported as no more than 0.5. G17C A43U G48A C66G showed a yeast fitness of no more than 0.5. With G25C C66U the yeast fitness was 0.972. Variant C11U U53A C62A has a yeast fitness of no more than 0.5. For U32A A42C G63C A65U C66U, the yeast fitness was no more than 0.5. Variant C4A A21G C60U has a yeast fitness of 0.544. A42C U47C U54A G67C A69U showed a yeast fitness of no more than 0.5. For U19G A69C, the yeast fitness was 0.856. In the case of C5G U7A A20C G68C, the yeast fitness is reported as no more than 0.5. G6A C11G A21C C22G C30G A45U gave a yeast fitness of no more than 0.5. C4U U26A C46U gave a yeast fitness of 0.972. Variant C22U A40G C46U G63A has a yeast fitness of no more than 0.5. Work on G6A U19C U28G U32A G38C yielded a yeast fitness of no more than 0.5. Work on A21G C49U U53C C61G yielded a yeast fitness of no more than 0.5. For U47A U59A U64G, the yeast fitness was no more than 0.5. For U35C A42C, the yeast fitness was 0.819. Variant C30G C33G A69C has a yeast fitness of 0.544. U3G U8C A70C gave a yeast fitness of 0.59. G12C C49A gave a yeast fitness of 0.562. Work on U19G A43C yielded a yeast fitness of 0.971. In the case of C4A C5U G17A, the yeast fitness is reported as no more than 0.5. With C5U U16A C33U C61G A70U the yeast fitness was no more than 0.5. Work on C5G A45C C60U A69U yielded a yeast fitness of 0.52. Variant C4A C30U A40G has a yeast fitness of 0.542. C11G G18A G23A showed a yeast fitness of no more than 0.5. C33A A70U showed a yeast fitness of 0.655. In the case of C29G C49A, the yeast fitness is reported as 0.664. In the case of A21C U32A U35C, the yeast fitness is reported as no more than 0.5. Work on U28A C46G yielded a yeast fitness of 0.76. For G10C A36C G48A C62U, the yeast fitness was 0.555. With G10A C11A A14G A15G the yeast fitness was no more than 0.5. Variant U7C A65C has a yeast fitness of 0.912. A14G G51A gave a yeast fitness of 0.657. Variant G10A A57C has a yeast fitness of 0.525. C4G C11G U26A showed a yeast fitness of no more than 0.5. For A15G G39C, the yeast fitness was 0.736. With C5U C11A A21G A40U the yeast fitness was 0.68. For G39A C62U A70U, the yeast fitness was 0.593. Work on U2A C31G G39C A42G C49U C60G yielded a yeast fitness of no more than 0.5. U54A C62U G68U gave a yeast fitness of no more than 0.5. A43G C49U U54C showed a yeast fitness of 0.522. In the case of C11U A36U, the yeast fitness is reported as 0.606. In the case of G25A C31U, the yeast fitness is reported as 0.923. Work on G38A A40U yielded a yeast fitness of 0.747. Variant U32G A42G G58A C61U A70G has a yeast fitness of no more than 0.5. Work on U7A A21G U28A C29U G58A yielded a yeast fitness of 0.598. For C22U C29A G68A A69C, the yeast fitness was 0.55. For C11A C31G A69U, the yeast fitness was no more than 0.5. In the case of G12C A21U C34U A42U U64A G68U, the yeast fitness is reported as no more than 0.5. U13A C22U C66U showed a yeast fitness of 0.534. In the case of A40U U54C, the yeast fitness is reported as 0.802. G9A A20U C66U gave a yeast fitness of 0.529. With U2G U26G C49G the yeast fitness was 0.724. In the case of G17C C33G U59G A69U, the yeast fitness is reported as 0.665. For A57U A65U G68C A69G, the yeast fitness was no more than 0.5. Variant C5G A21G U26C C49A U54C A65G has a yeast fitness of no more than 0.5. With U7C A20U A36G A40U the yeast fitness was no more than 0.5. With C4G U19C C62U G63A the yeast fitness was 0.545. In the case of U2G C11G A36C C61G G63A, the yeast fitness is reported as no more than 0.5. Variant A21U C55A has a yeast fitness of no more than 0.5. G12C G41C C66U showed a yeast fitness of 0.551. C30G G58C G63C showed a yeast fitness of no more than 0.5. U2G C46A G56C showed a yeast fitness of no more than 0.5. With A21U U26C C60U the yeast fitness was no more than 0.5. With G39A G68C the yeast fitness was 0.806. Variant U8A A15U C29U has a yeast fitness of no more than 0.5. For G23A C66G, the yeast fitness was 0.659. C33G G39C C55A showed a yeast fitness of no more than 0.5. A21G G25C C27G A42C G68C gave a yeast fitness of no more than 0.5. For G10C G67C, the yeast fitness was 0.67. With C27U A37U U47G the yeast fitness was 0.531. With C11U C30U U47A G67C the yeast fitness was no more than 0.5. In the case of A14G G41A U47A C62A, the yeast fitness is reported as no more than 0.5. Variant G17A G50C has a yeast fitness of 0.647. Variant G6C G38C C46A has a yeast fitness of 0.54. Variant G10A A43C A65G has a yeast fitness of 0.589. With U3A A57U the yeast fitness was 0.754. Variant G9C C27U C33G has a yeast fitness of no more than 0.5. In the case of G12C C22U A43C, the yeast fitness is reported as 0.615. For U2A C11G A42U, the yeast fitness was no more than 0.5. With G6C C11U A21C G52A C61A G67C the yeast fitness was no more than 0.5. With A42G G58C A70U the yeast fitness was 0.748. G10C C24U G68C showed a yeast fitness of no more than 0.5. A20G U54G C66G showed a yeast fitness of no more than 0.5. Work on A43G U59C A70C yielded a yeast fitness of 0.658. For C11U A21C A43G, the yeast fitness was no more than 0.5. Work on C4U A14U A69U yielded a yeast fitness of 0.651. Variant C33U A36C A37G U64C has a yeast fitness of no more than 0.5. U2C U7A C34U G44C gave a yeast fitness of no more than 0.5. In the case of C27G A65G, the yeast fitness is reported as 0.694. U2C A14C U19A gave a yeast fitness of 0.595. Work on C4G A43U A70U yielded a yeast fitness of 0.623. G18C U35G G41C G56A A65G C66U gave a yeast fitness of no more than 0.5. With C11G C30A C31G G50A the yeast fitness was no more than 0.5. For A36G U47C, the yeast fitness was 0.989. Work on C5A C33U A36G yielded a yeast fitness of 0.532. With U8C A15C A45C the yeast fitness was 0.674. Work on A14C A42C U47C yielded a yeast fitness of no more than 0.5. A20C G67C A69G gave a yeast fitness of 0.539. Variant U8G G48A has a yeast fitness of 0.531. C4A C24G G25C A45G C60A gave a yeast fitness of no more than 0.5. Variant C11U A21G U64C has a yeast fitness of 0.945. C29A C46U gave a yeast fitness of 0.724. With C27A A36G A37G A70U the yeast fitness was no more than 0.5. Work on G17C A36G C49U C66U A69C yielded a yeast fitness of 0.598. U3A U16C C33G C66G gave a yeast fitness of 0.664. Work on C4A C31A G56A yielded a yeast fitness of 0.649. Work on C24U C29A A40G yielded a yeast fitness of 0.514. U7C G48C C61G A65U showed a yeast fitness of no more than 0.5. Work on G6C A21G A57C yielded a yeast fitness of no more than 0.5. In the case of G12A C22G C27A, the yeast fitness is reported as 0.663. Variant U19C A20C A21U has a yeast fitness of no more than 0.5. C4G G17A A36U gave a yeast fitness of 0.691. Work on C11G G50C yielded a yeast fitness of 0.597. For G6A G17A C24G C27G G67A, the yeast fitness was no more than 0.5. Variant G6A G9C C27A C31A has a yeast fitness of no more than 0.5. In the case of C34A A42U U54A A57U, the yeast fitness is reported as 0.511. C4G C27A U32G G39U G41C C66G showed a yeast fitness of no more than 0.5. G6C C11U C27G G41C gave a yeast fitness of no more than 0.5. Work on C22G C31G A57C A69C yielded a yeast fitness of no more than 0.5. U2C A15C C60A gave a yeast fitness of no more than 0.5. Variant A14G C24G has a yeast fitness of 0.597. Variant G12A U54A has a yeast fitness of 0.679. Work on G10C G18A C27G G63C yielded a yeast fitness of no more than 0.5. Work on A20C A21U C27G U32C U35G yielded a yeast fitness of no more than 0.5. G38C G67A showed a yeast fitness of 0.769. With G10C A14C C27A C29G A57C A65U the yeast fitness was no more than 0.5. For A20G A45C G50A U54G, the yeast fitness was no more than 0.5. In the case of U2A G6C G38A G68A, the yeast fitness is reported as no more than 0.5. In the case of C4U A21C A57U, the yeast fitness is reported as no more than 0.5. With G9A U13A A69C the yeast fitness was 0.809. For U32C A43G A45G, the yeast fitness was 0.608. For U28C C49G U59C, the yeast fitness was no more than 0.5. Variant G12A A20C C29A has a yeast fitness of no more than 0.5. For U13C A14G C24G C49G A69G, the yeast fitness was no more than 0.5. G12C C34U C49U A57G gave a yeast fitness of no more than 0.5. Variant A20G A21G has a yeast fitness of 0.986. Variant C22G C61A A69U has a yeast fitness of 0.573. For C5A G23C C61G C62U C66U, the yeast fitness was no more than 0.5. U7A G12C C27G C31A C46A gave a yeast fitness of no more than 0.5. Work on A14U A43U A45G U53C yielded a yeast fitness of no more than 0.5. Work on G39C A70C yielded a yeast fitness of 0.769. Variant G38A C61A has a yeast fitness of 0.646. Work on A36G G39C C49U U54G yielded a yeast fitness of 0.58. A14G G41A G44C C49U gave a yeast fitness of no more than 0.5. Variant C33U C62G has a yeast fitness of 0.632. U8C A15C U32C A69C showed a yeast fitness of no more than 0.5. U7A A21C C29U A37G C55U A70U showed a yeast fitness of 0.55. In the case of A14U G50C U53A A57U A65U, the yeast fitness is reported as 0.687. Work on G48C A70U yielded a yeast fitness of 1. A15G A37C G48C gave a yeast fitness of no more than 0.5. G17C U28A C30A C31A showed a yeast fitness of 0.623. Variant C30U G68C has a yeast fitness of 0.813. U8C G18C A20U C49G gave a yeast fitness of no more than 0.5. Work on C4U C11A G39A G51A G67C yielded a yeast fitness of no more than 0.5. Work on C62U G63C A70C yielded a yeast fitness of no more than 0.5. C5G A21U A43G C62A gave a yeast fitness of no more than 0.5. With G12C C62U A69U the yeast fitness was 0.651. In the case of C66U A70C, the yeast fitness is reported as 0.895. In the case of C4A U53A, the yeast fitness is reported as 0.769. A37U C66U showed a yeast fitness of 0.627. G17C A57G G67A gave a yeast fitness of 0.56. In the case of G12A C24G A40C A43C C46U G56A G68C A69U, the yeast fitness is reported as no more than 0.5. Variant U54G G63U has a yeast fitness of no more than 0.5. With C33A U35G C49U A65U the yeast fitness was no more than 0.5. U2A U7A gave a yeast fitness of 0.666.
